The values that follow come from paper PMC11557630 (Targeted Oncology, 2024).

Each structure is given as a SMILES string.

Data set [1] has as its system patients with refractory solid tumors. Nature of the data set: Safety and tolerability. In kind it is in vivo, human. Conditions: for Patients with AEs causally related to adavosertib: 12 patients. An outline of the steps:
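Open-label, multicenter escalation: oral adavosertib 175 mg twice daily on a 3-days-on/4-days-off schedule, plus continuous oral olaparib 200 mg twice daily, in 21-day cycles. DLTs were recorded in cycle 1, a window extendable up to 2 weeks after drug-related delays; DLT-evaluable patients received >75% of planned doses. AEs were graded by CTCAE v4.03 via examination, vital signs and laboratory tests.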

For data set [2], the system named is patients with relapsed extensive-stage SCLC. Nature of the data set: Safety and tolerability. In kind it is in vivo, human. Conditions: part B SCLC cohort. The procedure, abridged: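 Oral adavosertib 200 mg once daily on days 1–3 and 8–10 of a 21-day cycle, plus continuous oral olaparib 200 mg twice daily. AEs were graded by CTCAE v4.03 and assessed by physical examination, vital signs (blood pressure, pulse, body temperature) and laboratory parameters, from enrollment through post-treatment follow-up. Safety data were summarized descriptively.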

The test system of data set [3] is PARP inhibitor-resistant ovarian cancer. Conditions: adavosertib monotherapy arm; cited from earlier work.
Data set [4] deals with cell kill activity. The conditions noted are these: preclinically determined; no reference given; cited from earlier work.
Data set [5] is described as follows: Plasma pharmacokinetics of adavosertib and olaparib, part A. Type of data set: in vivo, human.
Setting [6] is: in combination with olaparib, cohort 4.2.
[7] abbreviates: in combination with olaparib, cohort 7.4.
Where [8] appears, read: with adavosertib 175 mg bid vs olaparib alone.

In the case of `C=CCn1c(=O)c2cnc(Nc3ccc(N4CCN(C)CC4)cc3)nc2n1-c1cccc(C(C)(C)O)n1` [adavosertib], the “Patients with an AE leading to dose reduction of adavosertib” value in data set [1] (cohort 4.2, five patients) is recorded as 35.7%. Moreover, the “Patients with an AE leading to dose interruption of adavosertib” value in data set [1] (cohort 4.2, seven patients) came to 50.0%. Also, in data set [1] (cohort 7.4, five patients), the “Patients with an AE leading to dose interruption of adavosertib” value is 38.5%. The “Patients with an AE leading to dose reduction of adavosertib” value in data set [1] (cohort 7.4, three patients) was 23.1%. The “MTD for adavosertib bid” value in data set [1] (days 1–3, 8–10/21-day cycle, plus continuous olaparib 200 mg bid (cohort 4.2)) is given as 175 mg. In data set [1] (setting [6]), the “Anemia causally related to adavosertib” value turned out to be 35.7%, the “Decreased appetite causally related to adavosertib” value was 50.0%, the “Diarrhea causally related to adavosertib” value was determined as 50.0% and the “Fatigue causally related to adavosertib” value is reported as 64.3%. Moreover, in data set [1] (setting [6]), the “Nausea causally related to adavosertib” value is recorded as 50.0% and the “Patients with AEs causally related to adavosertib” value was 85.7%. For the same compound, the “Patients with serious AEs causally related to adavosertib” value in data set [1] (in combination with olaparib, cohort 4.2, three patients) turned out to be 21.4%. Besides, in data set [1] (setting [7]), the “Anemia causally related to adavosertib” value is 38.5%, the “Decreased appetite causally related to adavosertib” value worked out at 30.8%, the “Diarrhea causally related to adavosertib” value amounted to 38.5% and the “Fatigue causally related to adavosertib” value is given as 15.4%. Also, in data set [1] (setting [7]), the “Nausea causally related to adavosertib” value is recorded as 23.1% and the “Patients with AEs causally related to adavosertib” value is 92.3%. Moreover, the “Patients with serious AEs causally related to adavosertib” value in data set [1] (in combination with olaparib, cohort 7.4, one patient (dizziness)) was found to be 7.7%. Besides, the “Patients with CTCAE grade ≥ 3 events causally related to adavosertib” value in data set [1] (in combination with olaparib, part A overall, 52 patients) came out at 43.7%. Further, the “AEs with an outcome of death considered causally related to adavosertib” value in data set [1] (part A overall, sepsis, not a result of a DLT) is on record as “one”. Besides, in data set [2], the “AEs leading to dose reductions of adavosertib” value is reported as “one” and the “AEs leading to interruptions of adavosertib” value is given as “three”. Further, the Clinical benefit rate in data set [3] is reported as 63%. Also, the “Target adavosertib plasma concentration range for cell kill activity” value in data set [4] is 0.5 to 1 µM.

Consider `O=C(c1cc(Cc2n[nH]c(=O)c3ccccc23)ccc1F)N1CCN(C(=O)C2CC2)CC1` [olaparib, reference compound], for which the “Patients with an AE leading to dose interruption of olaparib” value amounted to 64.3% in data set [1] (cohort 4.2, nine patients) and 61.5% in data set [1] (cohort 7.4, eight patients). In addition, the “Patients with an AE leading to dose reduction of olaparib” value in data set [1] (cohort 4.2, three patients) worked out at 21.4%; in data set [1] (cohort 7.4, three patients) it was 23.1%. For the same compound, the “AEs leading to interruptions of olaparib” value in data set [2] was “five”. Besides, the “Ratio of olaparib plus adavosertib to olaparib alone for AUC0–10 and/or Cmax” value in data set [5] (in some patients (high outliers)) was “exceeded 2”. In addition, in data set [5] (part A), the “Difference between exposure to olaparib in the presence of adavosertib and to olaparib alone” value is on record as “no statistically significant difference”. Besides, in data set [5] (part A, Supplementary Fig. 3), the “Olaparib Cmin,ss compared with the IC95 in preclinical studies” value is “comparable”. Moreover, in data set [5] (setting [8]), the “Increase in olaparib AUC0–10” value turned out to be 33%. Moreover, in data set [5] (setting [8]), the “Increase in olaparib Cmax” value is 18%.
